Measurements published in PubChem BioAssay.
Results filed as inconclusive are left out.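 Rule for the calls, unless noted: active = viability increase at or above a cutoff of the median across tested compounds plus 3 SD (cut at about 8.5% in these data, passing the limit was not always enough); inconclusive = some gains above the cutoff, reason not given; inactive = the rest.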

Legend:
[1] = OD615 S. cerevisiae growth inhibition, permissive medium, pilot counter-assay, permissive growth control for S. cerevisiae lifespan shortening project (AID 705;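 active = growth inhibition above 25% in both replicates, a cutoff set 3 SD above the mean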); details: OD615, 24 h, at 10 µM, stronger effect = higher value
Summary of the method: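 Material: engineered DeaD yeast; compound dosing: one dose 10 µM, DMSO 0.25% final; measure: yeast growth inhibition indicated by reduced 24 h OD615; detection: OD615 turbidity read; incubation: cells pre-grown 4 h, then 24 h compound exposure, 30 °C humidified; medium: permissive synthetic complete medium with raffinose and galactose carbon sources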

[2] = Restrictive medium S. cerevisiae growth inhibition, OD615, pilot screen of yeast lifespan reduction project, restrictive growth control (AID 706;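 active = growth inhibition above a set limit, 3 SD over mean compound inhibition, in both replicates, cut at about 43% in these data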;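 note: modified DeaD lifespan yeast strain shifted to restrictive glucose medium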); details: OD615, 48 h, at 10 µM, stronger effect = higher value
Summary of the method: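 material = engineered S. cerevisiae DeaD strain | medium = glucose-based CSMM-D restrictive medium | times = 4 h pre-incubation, 48 h exposure at 30 °C | technique = OD615 absorbance reading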

[3] = viability gain of MRP-1-high H69AR cells under doxorubicin, pilot screen, MRP-1 activator project, CellTiter-Glo, duplicate (AID 807); details: H69AR viability with doxorubicin, CellTiter-Glo luminescence; at 10 µM; stronger effect = higher value;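 note: compound pretreatment 18-22 h then 72 h combined with doxorubicin; 0% = doxorubicin alone and 100% = vehicle without doxorubicin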
[4] = growth suppression of beta-catenin knockout HCT116, pilot screen, human colon tumor cells (AID 823;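 active = cell viability at or below a set limit in both duplicate runs, the limit being the all-compound median minus 4 SD, cut at about 23% in these data, passing the limit was not always enough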;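 note: 0% = wells killed by 20 µM Hyamine and 100% = untreated DMSO cell wells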); details: CellTiter-Glo, 60 h, at 10 µM, stronger effect = lower value
[5] = growth suppression of PTEN-deleted HCT116, pilot screen, cell-based, HCT116 clonal line, CellTiter-Glo (AID 824;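 active = viability at or below 27.92% in each of two runs, the all-compound median minus 4 SD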;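 note: 0% = 20 µM Hyamine control and 100% = vehicle cell control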); details: 60 h, at 10 µM, stronger effect = lower value
[6] = inhibitors of the yeast RAM network, pilot screen, dse1pr::URA3 reporter, 5-FOA selection (AID 869;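 active = inhibition over a set limit, the all-compound mean plus 3 SD, in both replicate runs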;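 note: 0% = DMSO wells with no growth and 100% = 10 µM 1-NA-PP1 with full growth; RAM network block rescues cells from 5-FOA so hits raise OD615 growth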); details: S. cerevisiae dse1pr::URA3 5-FOA growth, OD615, 2 d; at 10 µM; stronger effect = higher value; strain carries analog-sensitive mutant Cbk1 kinase
[7] = RAM signaling pathway blockade in yeast – S. cerevisiae, Pdr1DBD-CYC8 efflux-inhibited sensitized strain, primary screen (AID 1298;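 active = RAM network inhibition above 8.4% in each of two replicates, 3 SD over the compound average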;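 note: 0% = DMSO untreated cells without growth and 100% = 10 µM 1-NA-PP1 full growth; higher means more yeast growth rescued from 5-FOA killing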); details: S. cerevisiae cbk1-as DSE1-URA3 strain, 5-FOA growth OD615, 2 d; at 50 µM; stronger effect = higher value

CC1Oc2ccccc2C=C1C1/C(=C(/O)c2ccccc2)C(=O)C(=O)N1CCCN(C)C (stereo unspecified)
inactive: growth inhibition [1] -3.27% | growth inhibition [2] 2.81% | viability increase [3] -2.78% | viability [4] 95.6% | viability [5] 97% | inhibition [6] -0.25% | RAM network inhibition [7] 0.77%

COCCNC(=O)C1CCN(S(=O)(=O)c2ccccc2)CC1
inactive: growth inhibition [1] -2.1% | growth inhibition [2] -7.54% | viability increase [3] -1.38% | viability [4] 101% | viability [5] 93.7% | inhibition [6] -0.045% | RAM network inhibition [7] 2.93%

Cn1c(Cn2c(=O)sc3ccccc32)nnc1SCC(=O)NCc1ccccc1
inactive: growth inhibition [1] -10.1% | growth inhibition [2] -7.48% | viability increase [3] -0.73% | viability [4] 99% | viability [5] 102% | inhibition [6] 3.87% | RAM network inhibition [7] 4.44%

COc1ccc(CCNC(=O)CCn2c(=O)oc3ccccc32)cc1
inactive: growth inhibition [1] -5.1% | growth inhibition [2] -14% | viability increase [3] -1.45% | viability [4] 109% | viability [5] 99.7% | inhibition [6] -0.205% | RAM network inhibition [7] 2.7%

Cc1cccc(C2Nc3ccccc3C(=O)N2CCc2ccccc2)n1 (stereo unspecified)
inactive: growth inhibition [1] -10.1% | growth inhibition [2] -2.82% | viability increase [3] -2.91% | viability [4] 78.3% | viability [5] 73.5% | inhibition [6] 2.09% | RAM network inhibition [7] 7.42%

O=C(Nc1ccon1)c1cccc(C(F)(F)F)c1
inactive: growth inhibition [1] -9.21% | growth inhibition [2] -5.36% | viability increase [3] 2.41% | viability [4] 104% | viability [5] 101% | inhibition [6] 0.075% | RAM network inhibition [7] 0.62%

Cc1ccc(S(=O)(=O)/N=C/c2ccco2)cc1
inactive: growth inhibition [1] -11.7% | growth inhibition [2] -12.3% | viability increase [3] -1.73% | viability [4] 105% | viability [5] 100% | inhibition [6] 0.625% | RAM network inhibition [7] 6.25%

Cc1ccc(-c2nc(CS(=O)CC(=O)NCCN3CCOCC3)c(C)o2)cc1 (stereo unspecified)
inactive: growth inhibition [1] -6.06% | growth inhibition [2] 2.29% | viability increase [3] -0.04% | viability [4] 92.9% | viability [5] 98% | inhibition [6] 1.84% | RAM network inhibition [7] 2.15%

COC(=O)c1nc2n(n1)C(c1cccc(Cl)c1)C1=C(CCCC1=O)N2 (stereo unspecified)
inactive: growth inhibition [1] -4.09% | growth inhibition [2] 7.08% | viability increase [3] -2.99% | viability [4] 98.1% | viability [5] 95.3% | inhibition [6] 0.155% | RAM network inhibition [7] 1.89%

COc1ccc(O)c(-c2[nH]ncc2C(=O)c2ccccc2C)c1
inactive: growth inhibition [1] -7.88% | growth inhibition [2] -5.12% | viability increase [3] -0.59% | viability [4] 100% | viability [5] 98.5% | inhibition [6] -0.045% | RAM network inhibition [7] -0.67%

CCN(CC)S(=O)(=O)c1cc(C(=O)Nc2ccc(Cl)cn2)ccc1C
inactive: growth inhibition [1] -5.56% | growth inhibition [2] -11.5% | viability increase [3] 2.78% | viability [4] 52.9% | viability [5] 74.2% | inhibition [6] 1.1% | RAM network inhibition [7] -0.26%

COc1ccc(C2C(C(=O)N3CCCCC3)c3ccccc3C(=O)N2C)cc1 (stereo unspecified)
inactive: growth inhibition [1] -2.93% | growth inhibition [2] -8.27% | viability increase [3] -2.9% | viability [4] 92.3% | viability [5] 91.2% | inhibition [6] 0.375% | RAM network inhibition [7] 2.69%

CC1=C(C(=O)OC2CCCCCCC2)C(c2cccc(O)c2)NC(=O)N1 (stereo unspecified)
inactive: growth inhibition [1] -1.81% | growth inhibition [2] 0.17% | viability increase [3] 4.53% | viability [4] 65.2% | viability [5] 65.6% | inhibition [6] 0.63% | RAM network inhibition [7] 0.89%

Cc1cc(NC(=O)NC2(C(F)(F)F)Oc3ccc(Cl)cc3O2)no1 (stereo unspecified)
inactive: growth inhibition [1] -3.33% | growth inhibition [2] -23% | viability increase [3] -5.78% | viability [4] 32.6% | viability [5] 42.5% | inhibition [6] 3.26% | RAM network inhibition [7] 7.87%

Cn1cnnc1SCC(=O)c1ccc2c(c1)CCCC2
inactive: growth inhibition [1] -1.79% | growth inhibition [2] 12.5% | viability increase [3] -1.07% | viability [4] 105% | viability [5] 96.6% | inhibition [6] 0.17% | RAM network inhibition [7] 4.35%

Cc1cc(NC(=O)c2ccccc2)sc1C
inactive: growth inhibition [1] -5.22% | growth inhibition [2] 3.02% | viability increase [3] -3.69% | viability [4] 70.7% | viability [5] 70% | inhibition [6] -1.59% | RAM network inhibition [7] -1.89%

O=C(Nc1nnc(-c2ccc3c(c2)OCCO3)o1)c1ccc(Cc2ccccc2)cc1
inactive: growth inhibition [1] -7.6% | growth inhibition [2] 6.34% | viability increase [3] -4.05% | viability [4] 46.1% | viability [5] 40.9% | inhibition [6] 1.59% | RAM network inhibition [7] 4.3%

Cc1cccc(CN2CCN(CC(=O)NCc3ccc(F)cc3)C2=O)c1
inactive: growth inhibition [1] -2.2% | growth inhibition [2] -1.6% | viability increase [3] 0.82% | viability [4] 104% | viability [5] 104% | inhibition [6] 0.03% | RAM network inhibition [7] 3.27%

CCOC(=O)c1nc2nc(C)cc(=O)n2[nH]1
inactive: growth inhibition [1] -14.5% | growth inhibition [2] -7.54% | viability increase [3] 0.46% | viability [4] 105% | viability [5] 97.7% | inhibition [6] 0.96% | RAM network inhibition [7] 4.54%

COc1ccc(N)cc1C#N
inactive: growth inhibition [1] -7.31% | growth inhibition [2] -5.58% | viability increase [3] -3.17% | viability [4] 98.5% | viability [5] 93.6% | inhibition [6] 1.06% | RAM network inhibition [7] 1.63%

CCCC(=O)Nc1nc2ccc(OCC)cc2s1
inactive: growth inhibition [1] -2.23% | growth inhibition [2] -0.195% | viability increase [3] 0.26% | viability [4] 86.8% | viability [5] 85.7% | inhibition [6] 0.615% | RAM network inhibition [7] 2.15%

COc1cc(CO)cc(Br)c1OCC(=O)O
inactive: growth inhibition [1] -2.25% | growth inhibition [2] -3.28% | viability increase [3] -1.45% | viability [4] 102% | viability [5] 92.5% | inhibition [6] 0.03% | RAM network inhibition [7] -1.46%

COc1ccccc1C(=O)Nc1nnc(-c2ccc3c(c2)CCCC3)o1
inactive: growth inhibition [1] -10.5% | growth inhibition [2] 7.12% | viability increase [3] -0.59% | viability [4] 90.2% | viability [5] 85.1% | inhibition [6] 0.08% | RAM network inhibition [7] -0.58%

COc1ccc(NC(=O)N(CCC(C)C)C(C)c2ccccn2)c(OC)c1 (stereo unspecified)
inactive: growth inhibition [1] -5% | growth inhibition [2] 7.73% | viability increase [3] -3.52% | viability [4] 79.2% | viability [5] 85.6% | inhibition [6] 1.11% | RAM network inhibition [7] 3.79%

CC(=O)N=C1SC2CS(=O)(=O)CC2N1c1c(Cl)cccc1Cl (stereo unspecified)
inactive: growth inhibition [1] 5.46% | growth inhibition [2] 3.7% | viability increase [3] -1.41% | viability [4] 99.4% | viability [5] 94.2% | inhibition [6] 0.405% | RAM network inhibition [7] -0.17%

O=C(C(Cc1ccccc1)n1cccc1)N1CCN(C2CCCCC2)CC1 (stereo unspecified)
inactive: growth inhibition [1] -10.9% | growth inhibition [2] -3.01% | viability increase [3] -3.47% | viability [4] 81.8% | viability [5] 88.7% | inhibition [6] 1.42% | RAM network inhibition [7] 8.24%

O=C(CN1CCOc2ccccc21)NCc1ccc(Cl)cc1
inactive: growth inhibition [1] -36.4% | growth inhibition [2] -1.02% | viability increase [3] -6.71% | viability [4] 90.8% | viability [5] 81.6% | inhibition [6] 0.665% | RAM network inhibition [7] -0.68%

Cc1ccc(N2C(=O)C(Cl)=C(NCCO)C2=O)c(C)c1
inactive: growth inhibition [1] -4.71% | growth inhibition [2] -2.88% | viability increase [3] -2.47% | viability [4] 105% | viability [5] 100% | inhibition [6] 2.02% | RAM network inhibition [7] 8.82%

CC1(C)Cc2c(C#N)c(NC3CCCCC3)nc(-c3ccco3)c2CO1
inactive: growth inhibition [1] -15.4% | growth inhibition [2] -17.4% | viability increase [3] -6.33% | viability [4] 80.3% | viability [5] 76.3% | inhibition [6] 3.23% | RAM network inhibition [7] 0.53%

CN(Cc1ccccc1)C(=O)c1ccc2c(c1)OCCO2
inactive: growth inhibition [1] -14.5% | growth inhibition [2] -4.09% | viability increase [3] -0.29% | viability [4] 89.5% | viability [5] 94.6% | inhibition [6] 1.48% | RAM network inhibition [7] 3.49%

COc1ccc(C(C)=O)cc1CSc1nnc(C)s1
inactive: growth inhibition [1] -9.51% | growth inhibition [2] -8.14% | viability increase [3] -2.37% | viability [4] 96.5% | viability [5] 96.8% | inhibition [6] -0.565% | RAM network inhibition [7] 0.11%

CCOC(=O)c1c(N)sc(C(=O)N2CCCCCC2)c1C
inactive: growth inhibition [1] -20.4% | growth inhibition [2] -21.8% | viability increase [3] 0.25% | viability [4] 96.7% | viability [5] 91.2% | inhibition [6] -0.305% | RAM network inhibition [7] -0.21%

CC1CCCC(C)N1c1nnc(NC(=O)Cn2c(=O)oc3ccccc32)s1 (stereo unspecified)
inactive: growth inhibition [1] -4.67% | growth inhibition [2] 9.9% | viability increase [3] 0.39% | viability [4] 95.1% | viability [5] 99.2% | inhibition [6] 1.85% | RAM network inhibition [7] 3.6%
